Source: article PMC6777294 (ACS Omega, 2019)
Like-named read-outs stand apart in the source and are kept apart here.

Columns and labels:
[1] = target: T1, hMAO-B (Homo sapiens, UniProt P27338); assay: In vitro human MAO inhibitory assay; type: biochemical
T1 sequence (P27338 1-520): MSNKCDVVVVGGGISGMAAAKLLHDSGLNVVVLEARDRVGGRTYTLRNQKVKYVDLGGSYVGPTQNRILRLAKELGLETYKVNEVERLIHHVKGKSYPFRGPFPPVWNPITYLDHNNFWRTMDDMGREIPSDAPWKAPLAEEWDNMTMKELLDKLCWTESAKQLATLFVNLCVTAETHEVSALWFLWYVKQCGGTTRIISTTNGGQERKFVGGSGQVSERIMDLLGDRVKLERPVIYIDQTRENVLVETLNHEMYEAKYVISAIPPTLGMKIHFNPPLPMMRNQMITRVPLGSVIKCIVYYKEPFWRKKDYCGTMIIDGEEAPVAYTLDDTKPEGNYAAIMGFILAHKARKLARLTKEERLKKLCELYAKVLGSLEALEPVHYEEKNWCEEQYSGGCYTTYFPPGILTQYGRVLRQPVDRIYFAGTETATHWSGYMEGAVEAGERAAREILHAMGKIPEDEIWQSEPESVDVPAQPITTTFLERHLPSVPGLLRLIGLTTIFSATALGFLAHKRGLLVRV

[2] = target: T2, hMAO-A (Homo sapiens, UniProt P21397); assay: biochemical; conditions: Table 2; for IC50: IC50 (μM) hMAO-A (n = 3), log dose inhibition curve, mean ± SD of triplicate; for SI (selective index): ratio of hMAO-B IC50/hMAO-A IC50
T2 sequence (P21397 1-527): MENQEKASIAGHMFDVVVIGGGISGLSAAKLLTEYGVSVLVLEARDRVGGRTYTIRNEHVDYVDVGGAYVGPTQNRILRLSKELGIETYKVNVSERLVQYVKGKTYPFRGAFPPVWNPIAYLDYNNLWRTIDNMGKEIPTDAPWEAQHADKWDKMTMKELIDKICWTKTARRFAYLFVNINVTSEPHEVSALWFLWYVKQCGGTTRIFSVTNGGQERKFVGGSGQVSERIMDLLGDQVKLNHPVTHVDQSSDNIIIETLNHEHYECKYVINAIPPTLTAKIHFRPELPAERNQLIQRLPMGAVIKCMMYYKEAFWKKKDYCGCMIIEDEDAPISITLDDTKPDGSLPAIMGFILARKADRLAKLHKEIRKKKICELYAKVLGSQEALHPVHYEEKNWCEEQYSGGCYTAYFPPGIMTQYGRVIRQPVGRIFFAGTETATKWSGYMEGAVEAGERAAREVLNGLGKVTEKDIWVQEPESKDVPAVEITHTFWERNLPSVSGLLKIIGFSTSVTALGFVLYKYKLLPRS

[3] = target: mouse liver MAO enzyme; conditions: cited from earlier work
[4] = tested on: rat MAO enzyme; conditions: cited from earlier work
[5] = target: T1, hMAO-B; assay: Enzyme kinetics of hMAO-B inhibition; type: biochemical
Procedure, shortened: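 For hMAO-B, chemiluminescent MAO-Glo kit reactions were set up at three MAO substrate levels (32, 16 and 8 μM), with or without test compound. Inhibition mode, Km and Vmax were read from Michaelis–Menten and Lineweaver–Burk plots. Secondary plots gave Ki: Kic for inhibitor binding free enzyme, Kiu for binding the enzyme–substrate complex.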

[6] = target: T2, hMAO-A; assay: Enzyme kinetics of hMAO-A inhibition; type: biochemical; conditions: for inhibition type: hMAO-A, determined by Lineweaver–Burk plot
Procedure, shortened: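 hMAO-A activity was measured with the chemiluminescent MAO-Glo kit assay. Reactions ran at three MAO substrate concentrations (320, 160 and 80 μM), with or without test compound. Michaelis–Menten and Lineweaver–Burk plots gave Km, Vmax and inhibition mode. Ki came from secondary plots: Kic for inhibitor binding free enzyme, Kiu for binding the enzyme–substrate complex.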

[7] = target: T2, hMAO-A; conditions: data reproduced from recent publication ref 32; cited from earlier work

## COc1cc2c(c(OC)c1OC)C(=O)c1c(cc(C)c(O)c1OC)C2=O [Compound 6, chryso-obtusin]
[1]
  IC50: > 400 µM
[2]
  IC50: 328 ± 10.2 µM

## Cc1cc(O)c2c(c1)C(=O)c1cc(O)cc(O)c1C2=O [Compound 10, emodin]
[1]
  IC50: 54.7 ± 0.74 µM
[3]
  IC50: 37 µM
[4]
  activity against rat MAO enzyme: inactive
[2]
  IC50: 23.3 ± 1.46 µM

## COc1cc(O)cc2c1C(=O)c1c(O)cc(C)cc1C2=O [Compound 12, questin]
[1]
  IC50: 10.6 ± 0.28 µM
[5]
  Ki: 4.14 µM
[5]; hMAO-B, determined by Lineweaver–Burk plot
  inhibition type: competitive
[2]
  IC50: 0.17 ± 0.01 µM
[6]
  Ki: 0.13 µM
  inhibition type: competitive

## O=C1c2cccc(O)c2C(=O)c2c(O)cc(CO)cc21 [Compound 9, aloe-emodin]
[1]
  IC50: > 400 µM
[4]
  activity against rat MAO enzyme: inactive
[2]
  IC50: 2.47 ± 0.14 µM
[6]
  Ki: 0.5 µM
  inhibition type: competitive

## COc1cc(O)c2c(c1)C(=O)c1cc(C)cc(O)c1C2=O [Compound 2, physcion]
[1]
  IC50: > 400 µM
[4]
  activity against rat MAO enzyme: inactive
[2]
  IC50: > 400 µM

## Cc1cc(O)c2c(c1)C(=O)c1cccc(O)c1C2=O [Compound 1, chrysophanol]
[1]
  IC50: > 400 µM
[4]
  activity against rat MAO enzyme: inactive
[2]
  IC50: > 400 µM

## COc1cc(O)c2c(O)c3c(=O)cc(C)oc3cc2c1 [Compound 13, rubrofusarin]
[1]
  IC50: 91.4 ± 1.31 µM
[7]
  Kiu (binding constant of inhibitor with enzyme–substrate complex): 4.22
  inhibition type: mixed-type
[2]
  SI (selective index): 15.49

## O=C(O)c1cc(O)c2c(c1)C(=O)c1cccc(O)c1C2=O [rhein]
[4]
  activity against rat MAO enzyme: inactive

## COc1c(O)cc2c(c1O)C(=O)c1c(cc(C)c(O)c1OC)C2=O [Compound 5, aurantio-obtusin]
[1]
  IC50: 174 ± 1.86 µM
[2]
  IC50: 27.2 ± 0.85 µM
  SI (selective index): 6.40

## O=C1c2cccc(O)c2C(=O)c2c(O)cccc21 [1,8-dihydroxyanthraquinone]
[4]
  activity against rat MAO enzyme: inactive

## COc1c(O)c(C)cc2c1C(=O)c1c(O)cccc1C2=O [Compound 4, obtusifolin]
[1]
  IC50: > 400 µM
[2]
  IC50: 31.8 ± 0.6 µM
